pIC50: −log10 of the molar value. In brackets after ≈: the same amount, converted by molar mass.
Experiments:
[1] = Inhibition of mitochondrial protein synthesis in rat H9c2 cells measured after 5 days by ELISA; assay type: cell-based; settings: H9c2, 120 h
How it was run: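 H9C2 cells in DMEM with 10% FBS, seeded 1500/well. After 18 h, compound added at final 0.03–200 μM (3-fold series), then 5 days at 37 °C, 5% CO2; 0.5% DMSO negative control. MPS inhibition read by MitoBiogenesis In-Cell ELISA; IC50 calculated.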

[2] = Tmax in Balb/c mouse at 25 mg/kg, po by LC-MS/MS analysis; assay type: ADME, organism-based; settings: in vivo
How it was run: (§1)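 Female BALB/c mice, 20-25 g, five per route. Dosed 25 mg/kg p.o. in 0.5% carboxymethyl cellulose or 2.5 mg/kg i.v. in 10% DMSO/saline. Blood sampled 5 min-72 h (p.o.) or 2 min-48 h (i.v.), quantified by LC/MS/MS with ESI+. Parameters by non-compartmental analysis; F = (AUCpo×dose_iv)/(AUCiv×dose_po)×100%.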

[3] = MRT (0 to t) in Balb/c mouse at 25 mg/kg, po by LC-MS/MS analysis; assay type: ADME, organism-based; settings: in vivo
How it was run: (§2)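 Female BALB/c mice (20–25 g), five per route. Oral dose 25 mg/kg in 0.5% carboxymethyl cellulose; i.v. dose 2.5 mg/kg in 10% DMSO/physiological saline. Blood sampled 5 min–72 h after p.o. and 2 min–48 h after i.v. Analyte quantified by LC/MS/MS (ESI positive, C18, isocratic methanol/water). Parameters from non-compartmental analysis.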

[4] = AUC (0 to t) in Balb/c mouse at 25 mg/kg, po by LC-MS/MS analysis; assay type: ADME, organism-based; set-up: dose 25 mg/kg; settings: in vivo; how it was run: as §2
[5] = Terminal half life in Balb/c mouse at 25 mg/kg, po by LC-MS/MS analysis; assay type: ADME, organism-based; settings: in vivo, read-out: beta t1/2 (converted); how it was run: as §1
[6] = MRT (0 to infinity) in Balb/c mouse at 25 mg/kg, po by LC-MS/MS analysis; assay type: ADME, organism-based; settings: in vivo; how it was run: as §2
[7] = tested on: Mycobacterium tuberculosis; assay: Antitubercular activity against Mycobacterium tuberculosis H37Rv incubated for 7 days by microplate alamar blue assay; assay type: functional; settings: 168 h, time 7 day
How it was run: (§3)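 MIC determined by microplate alamar blue assay (MABA) following a published protocol.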

[8] = Cmax in Balb/c mouse at 25 mg/kg, po by LC-MS/MS analysis; assay type: ADME, organism-based; set-up: route oral, dose 25 mg/kg; settings: in vivo; how it was run: as §2
[9] = AUC (0 to infinity) in Balb/c mouse at 25 mg/kg, po by LC-MS/MS analysis; assay type: ADME, organism-based; set-up: route oral, time infinity, dose 25 mg/kg; settings: in vivo; how it was run: as §2
[10] = tested on: Vero; assay: Cytotoxicity against African green monkey Vero cells assessed as reduction in cell viability measured after 48 hrs by MTT assay; assay type: cell-based; settings: Chlorocebus sabaeus
How it was run: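 Cytotoxicity on Vero or HepG2 cells by MTT assay, run as previously reported.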

[11] = Stability in CD-1 mouse liver microsome assessed as parent compound remaining at 1 uM measured after 30 mins in presence of NADPH by LC-MS/MS analysis; assay type: ADME; settings: liver microsomes, read-out: Stabilty
How it was run: (§4)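 Liver microsomes (male CD-1 mouse or pooled human), 1 mg/mL protein, compound 1 µM, 37°C with shaking. Started with 1 mM NADPH or run without cofactor. Quenched with ice-cold ACN/MeOH containing internal standard. Parent quantified by LC-MS/MS; 30 min concentration normalised to time zero.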

[12] = Stability in CD-1 mouse liver microsome at 1 uM measured after 30 mins in absence of NADPH by LC-MS/MS analysis; assay type: ADME; settings: microsomes, 0.5 h; how it was run: as §4
[13] = tested on: Mycobacterium tuberculosis; assay: Antitubercular activity against Mycobacterium tuberculosis isolate 12525 incubated for 7 days by microplate alamar blue assay; assay type: functional; settings: isolate 12525, 168 h, time 7 day; how it was run: as §3
[14] = Mycobacterium tuberculosis, H37Rv, read-out: MIC

SMILES	pIC50 [1]	MIC [7, 14]	IC50 [10]	further results
CC(=O)NC[C@@H]1OC(=O)N2c3cc(F)c(N4CCS(=O)(=O)CC4)cc3OC[C@@H]12	4.59	0.93 µg/mL (≈ 2.25 µM)		Tmax [2]: 1 h; MRT last [3]: 10.3 h; AUC(0-t) [4]: 1250 ng·h/mL; half-life [5]: 458 min; MRT inf [6]: 14.3 h; Cmax [8]: 118 ng/mL; AUC(0-inf) [9]: 1480 ng·h/mL
O=C(NC[C@@H]1OC(=O)N2c3cc(F)c(N4C5CCC4CSC5)cc3OC[C@@H]12)C1CC1		0.98 µg/mL (≈ 2.26 µM)	> 64 µg/mL	
CC(=O)N(C)C[C@@H]1OC(=O)N2c3cc(F)c(N4CCSCC4)cc3OC[C@@H]12		> 1 µg/mL		
CNC[C@@H]1OC(=O)N2c3cc(F)c(N4CCSCC4)cc3OC[C@@H]12		> 32 µg/mL	46.5 µg/mL (≈ 132 µM)	
O=C1O[C@@H](CO)[C@H]2COc3cc(N4CCSCC4)c(F)cc3N12 (racemic)		> 32 µg/mL		
O=C(NC[C@@H]1OC(=O)N2c3cc(F)c(N4CCSCC4)cc3OC[C@@H]12)c1cnccn1	< 4.00	0.12 µg/mL (≈ 0.269 µM)	40.7 µg/mL (≈ 91.3 µM)	remaining at 0.5 h, 1 µM [11]: 6.85%; Stabilty [12]: Stable
O=C1O[C@@H](Cn2ccnn2)[C@@H]2COc3cc(N4CC5(COC5)C4)c(F)cc3N12		> 32 µg/mL	> 64 µg/mL	
O=C1O[C@@H](Cn2ccnn2)[C@@H]2COc3cc(N4C5CCC4CSC5)c(F)cc3N12		> 32 µg/mL	> 64 µg/mL	
NC[C@@H]1OC(=O)N2c3cc(F)c(N4CCSCC4)cc3OC[C@H]12 (racemic)		> 32 µg/mL		
CC(=O)N(C[C@@H]1OC(=O)N2c3cc(F)c(N4CCSCC4)cc3OC[C@@H]12)C(C)=O		0.34 µg/mL (≈ 0.803 µM)	> 64 µg/mL	
O=C1O[C@@H](CO)[C@@H]2COc3cc(N4CCSCC4)c(F)cc3N12 (racemic)		3.79 µg/mL (≈ 11.1 µM)		
COC(=O)NC[C@@H]1OC(=O)N2c3cc(F)c(N4CCSCC4)cc3OC[C@@H]12	< 4.00	0.03 µg/mL (≈ 0.0755 µM)		remaining at 0.5 h, 1 µM [11]: 3.59%; Stabilty [12]: Stable
CC(=O)NC[C@@H]1OC(=O)N2c3cc(F)c(N4C5CCC4CSC5)cc3OC[C@@H]12		0.92 µg/mL (≈ 2.26 µM)	58.5 µg/mL (≈ 144 µM)	
O=C(NC[C@@H]1OC(=O)N2c3cc(F)c(N4CC5(COC5)C4)cc3OC[C@@H]12)C1CC1		3.09 µg/mL (≈ 7.66 µM)		
O=C(NC[C@@H]1OC(=O)N2c3cc(F)c(N4CCSCC4)cc3OC[C@@H]12)c1ccncc1	< 4.00	0.16 µg/mL (≈ 0.36 µM)		remaining at 0.5 h, 1 µM [11]: 20.8%; Stabilty [12]: Stable
O=C(NC[C@@H]1OC(=O)N2c3cc(F)c(N4C5CCC4CSC5)cc3OC[C@@H]12)C1CCC1		0.97 µg/mL (≈ 2.17 µM)	34.7 µg/mL (≈ 77.5 µM)	
O=C(NC[C@@H]1OC(=O)N2c3cc(F)c(N4C5CCC4CSC5)cc3OC[C@@H]12)c1cnccn1		> 32 µg/mL	9.53 µg/mL (≈ 20.2 µM)	
O=C(NC[C@@H]1OC(=O)N2c3cc(F)c(N4C5CCC4CSC5)cc3OC[C@@H]12)c1ccncc1		2.83 µg/mL (≈ 6.01 µM)	> 64 µg/mL	
O=C(NC[C@@H]1OC(=O)N2c3cc(F)c(N4CCSCC4)cc3OC[C@@H]12)C1CC1	< 4.00	0.03 µg/mL (≈ 0.0736 µM)		remaining at 0.5 h, 1 µM [11]: 15%; Stabilty [12]: Stable
O=C(NC[C@@H]1OC(=O)N2c3cc(F)c(N4CC5(COC5)C4)cc3OC[C@@H]12)C1CCC1		4.2 µg/mL (≈ 10.1 µM)		

SMILES	pIC50 [1]	MIC [7, 14]	IC50 [10]	further results
COC(=O)NC[C@@H]1OC(=O)N2c3cc(F)c(N4C5CCC4CSC5)cc3OC[C@@H]12		1.68 µg/mL (≈ 3.97 µM)	> 64 µg/mL	
CC(=O)NC[C@H]1OC(=O)N2c3cc(F)c(N4CCSCC4)cc3OC[C@H]12		> 32 µg/mL		
NC[C@@H]1OC(=O)N2c3cc(F)c(N4CCSCC4)cc3OC[C@@H]12	< 4.00		36 µg/mL (≈ 106 µM)	remaining at 0.5 h, 1 µM [11]: 15.8%; MIC [7]: 0.03 µg/mL (≈ 0.0884 µM); Stabilty [12]: Stable
CC(=O)NC[C@@H]1OC(=O)N2c3cc(F)c(N4CCSCC4)cc3OC[C@@H]12 (racemic)				MIC [7]: 0.16 µg/mL (≈ 0.419 µM)
CC(=O)NC[C@@H]1OC(=O)N2c3cc(F)c(N4CCOCC4)cc3OC[C@@H]12	4.29	0.89 µg/mL (≈ 2.44 µM)	> 64 µg/mL	
CC(=O)OC[C@@H]1OC(=O)N2c3cc(F)c(N4CCSCC4)cc3OC[C@@H]12		> 1 µg/mL		
CC(C)C(=O)NC[C@@H]1OC(=O)N2c3cc(F)c(N4C5CCC4CSC5)cc3OC[C@@H]12		1.48 µg/mL (≈ 3.4 µM)	> 64 µg/mL	
O=C1O[C@@H](Cn2ccnn2)[C@@H]2COc3cc(N4CCSCC4)c(F)cc3N12	< 4.00	0.23 µg/mL (≈ 0.588 µM)		remaining at 0.5 h, 1 µM [11]: 21.7%; Stabilty [12]: Stable
CC(=O)NC[C@@H]1OC(=O)N2c3ccc(N4CCSCC4)cc3OC[C@@H]12		0.79 µg/mL (≈ 2.17 µM)	> 64 µg/mL	
CC(C)C(=O)NC[C@@H]1OC(=O)N2c3cc(F)c(N4CCSCC4)cc3OC[C@@H]12	< 4.00	0.1 µg/mL (≈ 0.244 µM)		remaining at 0.5 h, 1 µM [11]: 6.02%; Stabilty [12]: Stable
NC[C@@H]1OC(=O)N2c3cc(F)c(N4CCSCC4)cc3OC[C@@H]12 (racemic)				MIC [7]: 0.1 µg/mL (≈ 0.295 µM)
CC(=O)NC[C@@H]1OC(=O)N2c3cc(F)c(N4CCSCC4)cc3OC[C@H]12 (racemic)		> 32 µg/mL		
CC(=O)NC[C@@H]1OC(=O)N2c3cc(F)c(N4CCC(F)(F)CC4)cc3OC[C@@H]12	4.99	0.91 µg/mL (≈ 2.28 µM)		
O=C(NC[C@@H]1OC(=O)N2c3cc(F)c(N4CCSCC4)cc3OC[C@@H]12)C1CCC1	4.27	0.03 µg/mL (≈ 0.0712 µM)		remaining at 0.5 h, 1 µM [11]: 4%; Stabilty [12]: Stable
O=C1O[C@@H](CNc2ccon2)[C@@H]2COc3cc(N4CCSCC4)c(F)cc3N12	< 4.00	0.03 µg/mL (≈ 0.0738 µM)		remaining at 0.5 h, 1 µM [11]: 0%; Stabilty [12]: Stable
O=C1O[C@@H](CNc2ccon2)[C@@H]2COc3cc(N4C5CCC4CSC5)c(F)cc3N12		2.52 µg/mL (≈ 5.83 µM)	> 64 µg/mL	
CC(=O)NC[C@@H]1OC(=O)N2c3cc(F)c(N4CC5(COC5)C4)cc3OC[C@@H]12		3.92 µg/mL (≈ 10.4 µM)		
CO[C@H]1/C=C/O[C@@]2(C)Oc3c(C)c(O)c4c(O)c(c(/C=N/N5CCN(C)CC5)c(O)c4c3C2=O)NC(=O)/C(C)=C\C=C\[C@H](C)[C@H](O)[C@@H](C)[C@@H](O)[C@@H](C)[C@H](OC(C)=O)[C@@H]1C [RIFAMPIN]				MIC [13]: > 10 µg/mL
CS(=O)(=O)NC[C@@H]1OC(=O)N2c3cc(F)c(N4CCSCC4)cc3OC[C@@H]12		3.9 µg/mL (≈ 9.34 µM)		
